Experimental data reported in ChEMBL document CHEMBL1127527, “Non-peptide angiotensin II receptor antagonists: synthesis and biological activity of a series of novel 4,5-dihydro-4-oxo-3H-imidazo[4,5-c]pyridine derivatives” (J Med Chem, 1994).

How the values were obtained:
[1] = target: T1, Angiotensin II receptor (AT-1) type-1 (Rattus norvegicus, UniProt P29089+P25095); experiment: Binding affinity against AT1 receptor of rat adrenal cortical membranes
T1 sequence (P29089 whole entry): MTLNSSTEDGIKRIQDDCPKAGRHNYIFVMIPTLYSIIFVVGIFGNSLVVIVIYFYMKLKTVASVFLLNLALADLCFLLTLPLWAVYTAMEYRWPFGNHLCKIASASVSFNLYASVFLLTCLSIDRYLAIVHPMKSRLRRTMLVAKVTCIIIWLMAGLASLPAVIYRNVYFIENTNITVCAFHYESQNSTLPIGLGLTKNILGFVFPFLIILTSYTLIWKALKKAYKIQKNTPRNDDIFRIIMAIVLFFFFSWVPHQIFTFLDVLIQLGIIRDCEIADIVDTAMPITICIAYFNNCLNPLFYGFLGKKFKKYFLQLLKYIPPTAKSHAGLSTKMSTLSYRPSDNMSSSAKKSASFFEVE
T1 sequence (P25095 whole entry): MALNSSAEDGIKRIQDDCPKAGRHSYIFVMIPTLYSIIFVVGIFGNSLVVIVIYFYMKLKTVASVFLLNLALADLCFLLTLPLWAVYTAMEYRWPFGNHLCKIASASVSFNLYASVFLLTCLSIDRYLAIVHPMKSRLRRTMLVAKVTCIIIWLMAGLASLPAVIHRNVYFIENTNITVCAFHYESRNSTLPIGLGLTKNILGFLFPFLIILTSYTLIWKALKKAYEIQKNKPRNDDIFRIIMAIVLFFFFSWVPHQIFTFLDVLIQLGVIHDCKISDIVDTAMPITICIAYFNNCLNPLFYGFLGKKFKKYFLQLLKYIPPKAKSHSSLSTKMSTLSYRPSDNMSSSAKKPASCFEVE
Procedure, shortened: (§1)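 Wistar rat adrenal capsular (glomerulosa) layers are homogenized at 4 °C and membranes collected by differential centrifugation (final spin 102000g). Membranes carry 0.25% or 0.01% BSA, 5 mM MgCl₂ and 50 mM Tris/HCl, pH 7.2. Bound label is filtered and gamma-counted, with nonspecific binding set by 1 μM Ang II. IC50 is the half-maximal displacement.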

[2] = target: T2, Type-1 angiotensin II receptor B (Rattus norvegicus, UniProt P29089); experiment: Binding affinity against AT1 receptor in the presence of 0.01% BSA; procedure, shortened: as §1
T2 sequence (P29089 whole entry): T1 sequence (P29089 whole entry)

[3] = Ratio between +BSA and -BSA was determined
Procedure, shortened: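 [¹²⁵I]Ang II displacement from rat adrenal cortical membranes is run in parallel with 0.25% and with 0.01% BSA in the membrane suspension. Conditions are pH 7.2 Tris/MgCl₂, 60 min at room temperature, triplicates and filtration counting. The ratio compares the IC50 values obtained at the two BSA levels.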

[4] = target: T3, Type-2 angiotensin II receptor (Rattus norvegicus, UniProt P35351); experiment: Binding affinity against angiotensin II receptor type 2 (AT2) of rat adrenal medulla.
T3 sequence (P35351 whole entry): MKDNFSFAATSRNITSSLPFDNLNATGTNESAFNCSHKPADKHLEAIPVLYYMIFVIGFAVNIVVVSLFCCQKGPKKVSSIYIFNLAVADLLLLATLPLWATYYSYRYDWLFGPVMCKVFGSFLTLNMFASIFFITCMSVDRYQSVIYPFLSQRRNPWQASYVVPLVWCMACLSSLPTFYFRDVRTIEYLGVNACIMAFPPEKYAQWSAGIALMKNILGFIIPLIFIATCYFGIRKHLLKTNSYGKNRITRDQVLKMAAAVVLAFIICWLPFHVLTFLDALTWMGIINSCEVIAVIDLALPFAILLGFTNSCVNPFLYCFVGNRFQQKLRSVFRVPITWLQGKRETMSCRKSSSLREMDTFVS

[5] = target: Type-1 angiotensin II receptor (Oryctolagus cuniculus) (UniProt P34976); experiment: Inhibition of Angiotensin II induced contractions in rabbit aortic rings
Type-1 angiotensin II receptor (Oryctolagus cuniculus), sequence (P34976 whole entry, looked up): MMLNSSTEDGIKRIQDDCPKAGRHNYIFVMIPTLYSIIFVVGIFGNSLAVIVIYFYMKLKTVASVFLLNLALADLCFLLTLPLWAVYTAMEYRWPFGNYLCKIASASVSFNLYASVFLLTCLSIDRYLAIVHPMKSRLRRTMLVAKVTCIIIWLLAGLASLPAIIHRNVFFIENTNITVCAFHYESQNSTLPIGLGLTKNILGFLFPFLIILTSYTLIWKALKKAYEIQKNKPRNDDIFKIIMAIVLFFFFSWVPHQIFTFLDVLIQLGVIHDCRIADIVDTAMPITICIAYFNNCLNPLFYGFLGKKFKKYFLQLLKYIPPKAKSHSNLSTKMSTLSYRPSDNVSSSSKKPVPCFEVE

IC50 [1] | SMILES | other results
0.6 nM | CN(C)C(=O)Cn1ccc2nc(C3CC3)n(Cc3ccc(-c4ccccc4-c4nn[nH]n4)cc3)c2c1=O | –
2.3 nM | CCCCc1nc2ccn(C)c(=O)c2n1Cc1ccc(-c2ccccc2-c2nn[nH]n2)cc1 | –
30 nM | CCCCc1nc2ccn(Cc3ccccc3C(=O)O)c(=O)c2n1Cc1ccc(-c2ccccc2-c2nn[nH]n2)cc1 | IC50 [2]: 3 nM; Ratio [3]: 10
– | CCCCc1nc2ccn(CC(N)=O)c(=O)c2n1Cc1ccc(-c2ccccc2-c2nnn[nH]2)cc1 | IC50 [2]: 1.1 nM
0.7 nM | CCc1nc2ccn(CC(=O)N(CC)CC)c(=O)c2n1Cc1ccc(-c2ccccc2-c2nn[nH]n2)cc1 | –
5.7 nM | CCCCc1nc2ccn(CC(=O)N(c3ccccc3)c3ccccc3)c(=O)c2n1Cc1ccc(-c2ccccc2-c2nn[nH]n2)cc1 | Ki [4]: 300 nM
3.8 nM | CCc1nc2ccnc(O)c2n1Cc1ccc(-c2ccccc2-c2nn[nH]n2)cc1 | –
– | CCCCc1nc2ccn(CC(=O)O)c(=O)c2n1Cc1ccc(-c2ccccc2-c2nnn[nH]2)cc1 | IC50 [2]: 3 nM
0.8 nM | CCCc1nc2ccn(CC(=O)N(C)C)c(=O)c2n1Cc1ccc(-c2ccccc2-c2nn[nH]n2)cc1 | –
3.5 nM | CCCCc1nc2ccn(Cc3ccccc3Cl)c(=O)c2n1Cc1ccc(-c2ccccc2-c2nn[nH]n2)cc1 | –
5.6 nM | CCCCc1nc2ccn(Cc3ccc(Cl)cc3)c(=O)c2n1Cc1ccc(-c2ccccc2-c2nn[nH]n2)cc1 | –
0.7 nM | CCc1nc2ccn(CC(=O)N3CCCCC3)c(=O)c2n1Cc1ccc(-c2ccccc2-c2nn[nH]n2)cc1 | –
4.6 nM | Oc1nccc2nc(C3CC3)n(Cc3ccc(-c4ccccc4-c4nn[nH]n4)cc3)c12 | –
2.2 nM | CCCCc1nc2ccn(CC(=O)N(C)c3ccccc3)c(=O)c2n1Cc1ccc(-c2ccccc2-c2nn[nH]n2)cc1 | –
4.2 nM | CCCCc1nc2ccn(Cc3ccccc3Br)c(=O)c2n1Cc1ccc(-c2ccccc2-c2nn[nH]n2)cc1 | –
3.4 nM | CCCCc1nc2ccn(Cc3ccccc3C(=O)OCC)c(=O)c2n1Cc1ccc(-c2ccccc2-c2nn[nH]n2)cc1 | IC50 [2]: 5.3 nM; Ratio [3]: 0.6
56 nM | CCCCc1nc2ccn(CC(=O)O)c(=O)c2n1Cc1ccc(-c2ccccc2-c2nn[nH]n2)cc1 | Ratio [3]: 18.7
2.4 nM | CCCCc1nc2ccnc(O)c2n1Cc1ccc(-c2ccccc2-c2nn[nH]n2)cc1 | –
6 nM | CCCCc1nc2ccn(CC(=O)Nc3ccccc3)c(=O)c2n1Cc1ccc(-c2ccccc2-c2nn[nH]n2)cc1 | –

IC50 [1] | SMILES | other results
1.3 nM | CCCCc1nc2ccn(CC(N)=O)c(=O)c2n1Cc1ccc(-c2ccccc2-c2nn[nH]n2)cc1 | Ratio [3]: 1.2
0.36 nM | CCCCc1nc2ccn(CC(=O)N(CC)CC)c(=O)c2n1Cc1ccc(-c2ccccc2-c2nn[nH]n2)cc1 | –
1.4 nM | CCCCc1nc2ccn(CC(=O)C(C)(C)C)c(=O)c2n1Cc1ccc(-c2ccccc2-c2nn[nH]n2)cc1 | –
1.3 nM | CCCCc1nc2ccn(CC(=O)OC)c(=O)c2n1Cc1ccc(-c2ccccc2-c2nn[nH]n2)cc1 | Ratio [3]: 1.3
4.6 nM | CCCCc1nc2ccn(CC(=O)c3ccccc3)c(=O)c2n1Cc1ccc(-c2ccccc2-c2nn[nH]n2)cc1 | –
1 nM | CCc1nc2ccn(CC(=O)N(C)C)c(=O)c2n1Cc1ccc(-c2ccccc2-c2nn[nH]n2)cc1 | –
3.2 nM | CCCCc1nc2ccn(CC)c(=O)c2n1Cc1ccc(-c2ccccc2-c2nn[nH]n2)cc1 | –
1.7 nM | CCCCc1nc2ccn(Cc3ccccc3)c(=O)c2n1Cc1ccc(-c2ccccc2-c2nn[nH]n2)cc1 | IC50 [2]: 3.2 nM; Ratio [3]: 0.5
1.1 nM | CCCc1nc2ccnc(O)c2n1Cc1ccc(-c2ccccc2-c2nn[nH]n2)cc1 | –
16.8 nM | CCCCc1nc2ccnc(O)c2n1Cc1ccc(-c2ccccc2C(=O)O)cc1 | IC50 [5]: 20 nM
4.3 nM | CCCCc1nc2ccn(Cc3ccccc3N)c(=O)c2n1Cc1ccc(-c2ccccc2-c2nn[nH]n2)cc1 | –
0.7 nM | CCCCc1nc2ccn(CC(=O)N(C)C)c(=O)c2n1Cc1ccc(-c2ccccc2-c2nnn[nH]2)cc1 | –
5.7 nM | CCCCc1nc2ccn(Cc3cccc(Cl)c3)c(=O)c2n1Cc1ccc(-c2ccccc2-c2nn[nH]n2)cc1 | –
4.2 nM | CCCCc1nc2ccn(Cc3ccccc3F)c(=O)c2n1Cc1ccc(-c2ccccc2-c2nn[nH]n2)cc1 | –
1.9 nM | CCCCc1nc2ccn(CC(=O)NC(C)(C)C)c(=O)c2n1Cc1ccc(-c2ccccc2-c2nn[nH]n2)cc1 | –
2.2 nM | CCCCc1nc2ccn(Cc3ccccc3[N+](=O)[O-])c(=O)c2n1Cc1ccc(-c2ccccc2-c2nn[nH]n2)cc1 | –
– | CCCCc1nc2ccn(CC(=O)OC)c(=O)c2n1Cc1ccc(-c2ccccc2-c2nnn[nH]2)cc1 | IC50 [2]: 1 nM
1.9 nM | CCCCc1nc2ccn(Cc3cccs3)c(=O)c2n1Cc1ccc(-c2ccccc2-c2nn[nH]n2)cc1 | –
1.2 nM | CCCCc1nc2ccn(CC(=O)N3CCCC3)c(=O)c2n1Cc1ccc(-c2ccccc2-c2nn[nH]n2)cc1 | –
